Source: ChEMBL document CHEMBL4715693, “Synthesis and antiviral properties of novel indole-based thiosemicarbazides and 4-thiazolidinones” (Bioorg Med Chem, 2016)
Converted amounts (≈) assume the structure as drawn.

How the values were obtained:
Feline coronavirus = assay: Antiviral activity against Feline coronavirus infected in cat CRFK cells assessed as reduction in virus-induced cytopathic effect incubated for 3 to 6 days by light microscopic analysis; format: functional, organism-based; conditions: Alphacoronavirus 1, CRFK
Sindbis virus = assay: Antiviral activity against Sindbis virus infected in African green monkey Vero cells assessed as reduction in virus-induced cytopathic effect incubated for 3 to 6 days by light microscopic analysis; format: functional, organism-based
Procedure, shortened: (§1)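 CPE reduction assay: virus and serial compound dilutions added together to subconfluent HeLa (vesicular stomatitis, Coxsackie B4, respiratory syncytial) or Vero (Coxsackie B4, Sindbis, Punta Toro) cultures. Incubated 3–6 days at 37 °C. […] Mean ± SEM of three independent tests.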

MT4 = assay: Cytotoxicity against human MT4 cells assessed as reduction in cell viability incubated for 3 to 6 days by MTS assay; format: cell-based; conditions: time 3-6 day
Procedure, shortened: (§2)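 CRFK or MT4 cells were exposed to serial compound dilutions alongside the antiviral assays for 3–6 days at 37 °C.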

Coxsackievirus B4 [1] = assay: Antiviral activity against Human coxsackievirus B4 infected in African green monkey Vero cells assessed as reduction in virus-induced cytopathic effect incubated for 3 to 6 days by light microscopic analysis; format: functional, organism-based; conditions: Enterovirus B; procedure, shortened: as §1
Felid alphaherpesvirus 1 = assay: Antiviral activity against Feline herpesvirus infected in cat CRFK cells assessed as reduction in virus-induced cytopathic effect incubated for 3 to 6 days by light microscopic analysis; format: functional, organism-based; conditions: Felid alphaherpesvirus 1, CRFK
Vaccinia virus = assay: Antiviral activity against Vaccinia virus infected in human HEL cells assessed as reduction in virus-induced cytopathic effect incubated for 3 to 6 days by light microscopic analysis; format: functional, organism-based; conditions: Orthopoxvirus vaccinia
Human respirovirus 3 = assay: Antiviral activity against Human parainfluenza virus 3 infected in African green monkey Vero cells assessed as reduction in virus-induced cytopathic effect incubated for 3 to 6 days by light microscopic analysis; format: functional, organism-based; conditions: Human respirovirus 3, Vero
Influenza B virus = assay: Antiviral activity against influenza B virus infected in dog MDCK cells assessed as reduction in virus-induced cytopathic effect incubated for 3 to 6 days by light microscopic analysis; format: functional, organism-based
Procedure, shortened: (§3)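 MDCK cells, subconfluent, received influenza A or B virus together with serial compound dilutions. Incubated 3–6 days at 35 °C.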

[2] = tested on: Mammalian orthoreovirus 1; assay: Antiviral activity against Mammalian orthoreovirus 1 infected in African green monkey Vero cells assessed as reduction in virus-induced cytopathic effect incubated for 3 to 6 days by light microscopic analysis; format: functional, organism-based; conditions: Mammalian orthoreovirus 1, Vero
[3] = tested on: Vesicular stomatitis virus; assay: Antiviral activity against Vesicular stomatitis virus infected in human HeLa cells assessed as reduction in virus-induced cytopathic effect incubated for 3 to 6 days by light microscopic analysis; format: functional, organism-based
Procedure, shortened: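 CPE reduction assay: virus and serial compound dilutions added together to subconfluent HeLa (vesicular stomatitis, Coxsackie B4, respiratory syncytial) or Vero (Coxsackie B4, Sindbis, Punta Toro) cultures. Incubated 3–6 days at 37 °C. Mean ± SEM of three independent tests.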

[4] = tested on: Human immunodeficiency virus 1; assay: Antiviral activity against Human immunodeficiency virus 1 infected in human MT4 cells assessed as reduction in virus-induced cytopathic effect incubated for 3 to 6 days by light microscopic analysis; format: functional, organism-based; conditions: Human immunodeficiency virus 1, MT4
[5] = tested on: Human immunodeficiency virus 2; assay: Antiviral activity against Human immunodeficiency virus 2 infected in human MT4 cells assessed as reduction in virus-induced cytopathic effect incubated for 3 to 6 days by light microscopic analysis; format: functional, organism-based; conditions: Human immunodeficiency virus 2, MT4
Human alphaherpesvirus 1 = assay: Antiviral activity against Herpes simplex virus 1 infected in human HEL cells assessed as reduction in virus-induced cytopathic effect incubated for 3 to 6 days by light microscopic analysis; format: functional, cell-based; conditions: Human alphaherpesvirus 1, HEL
[6] = tested on: Respiratory syncytial virus; assay: Antiviral activity against Respiratory syncytial virus infected in human HeLa cells assessed as reduction in virus-induced cytopathic effect incubated for 3 to 6 days by light microscopic analysis; format: functional, organism-based; procedure, shortened: as §1
[7] = Cytotoxicity against human HEL cells assessed as changes in cell morphology incubated for 3 to 6 days by light microscopy; format: cell-based; conditions: time 3-6 day
Procedure, shortened: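 Human embryonic lung fibroblasts incubated with serial compound dilutions alongside the antiviral assays, 37 °C, 3–6 days. Morphology inspected by light microscopy; minimal cytotoxic concentration taken as lowest concentration giving minimal morphological change.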

Coxsackievirus B4 [8] = assay: Antiviral activity against Human coxsackievirus B4 infected in human HeLa cells assessed as reduction in virus-induced cytopathic effect incubated for 3 to 6 days by light microscopic analysis; format: functional, organism-based; conditions: Enterovirus B; procedure, shortened: as §1
[9] = Cytotoxicity against cat CRFK cells assessed as reduction in cell viability incubated for 3 to 6 days by MTS assay; format: cell-based, Felis catus; conditions: time 3-6 day; procedure, shortened: as §2
Human alphaherpesvirus 2 = assay: Antiviral activity against Herpes simplex virus 2 infected in human HEL cells assessed as reduction in virus-induced cytopathic effect incubated for 3 to 6 days by light microscopic analysis; format: functional, cell-based; conditions: Human alphaherpesvirus 2, HEL
Punta Toro virus = assay: Antiviral activity against Punta Toro virus infected in African green monkey Vero cells assessed as reduction in virus-induced cytopathic effect incubated for 3 to 6 days by light microscopic analysis; format: functional, organism-based; procedure, shortened: as §1
Influenza A virus = assay: Antiviral activity against influenza A virus infected in dog MDCK cells assessed as reduction in virus-induced cytopathic effect incubated for 3 to 6 days by light microscopic analysis; format: functional, organism-based; conditions: Influenza A virus, MDCK; procedure, shortened: as §3
[10] = Cytotoxicity against human HeLa cells assessed as changes in cell morphology incubated for 3 to 6 days by light microscopic analysis; format: cell-based; conditions: time 3-6 day
Procedure, shortened: (§4)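 Uninfected subconfluent cells (Vero or HeLa, as named) exposed to serial compound dilutions in parallel with the CPE assays, 37 °C, 3–6 days. Cell morphology examined by light microscopy; MCC = minimal concentration causing microscopically detectable changes in morphology.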

[11] = Cytotoxicity against African green monkey Vero cells assessed as changes in cell morphology incubated for 3 to 6 days by light microscopy; format: cell-based; conditions: chlorocebus sabaeus, time 3-6 day; procedure, shortened: as §4

SMILES	EC50 (Feline coronavirus)	EC50 (Sindbis virus) [µg/mL]	CC50 (MT4)	EC50 (Coxsackievirus B4 [1]) [µg/mL]	EC50 (Felid alphaherpesvirus 1)	EC50 (Vaccinia virus)	EC50 (Human respirovirus 3) [µg/mL]	EC50 (Influenza B virus) [µg/mL]	EC50 [2] [µg/mL]	EC50 [3] [µg/mL]	EC50 [4] [µg/mL]	EC50 [5] [µg/mL]	EC50 (Human alphaherpesvirus 1) [µg/mL]	EC50 [6] [µg/mL]	MCC [7]	EC50 (Coxsackievirus B4 [8]) [µg/mL]	CC50 ([9]; crfk) [µg/mL]	EC50 (Human alphaherpesvirus 2) [µg/mL]	EC50 (Punta Toro virus) [µg/mL]	EC50 (Influenza A virus) [µg/mL]	further results
CCCN1C(=O)CS/C1=N\NC(=O)c1[nH]c2ccc(F)cc2c1-c1ccccc1	> 100 µg/mL	> 100	> 125 µg/mL	> 100	> 100 µg/mL	> 100 µg/mL	> 100	> 100	> 100	> 100	> 100	> 100	> 100	> 100	> 100 µg/mL	> 100	> 100	> 100	> 100	> 100	–
Cc1cn([C@H]2C[C@H](N=[N+]=[N-])[C@@H](CO)O2)c(=O)[nH]c1=O [ZIDOVUDINE]	–	–	> 25 µg/mL	–	–	–	–	–	–	–	–	–	–	–	–	–	–	–	–	–	–
O=C(NNC(=S)NCc1ccccc1)c1[nH]c2ccc(F)cc2c1-c1ccccc1	> 100 µg/mL	> 100	11 µg/mL (≈ 26.3 µM)	> 100	> 100 µg/mL	> 100 µg/mL	> 100	> 100	> 100	> 100	> 100	> 100	> 100	> 100	> 10 µg/mL	> 100	1.9	> 100	> 100	> 100	MCC [10]: 4 µg/mL; MCC [11]: 10 µg/mL
Nc1nc2c(ncn2COC(CO)CO)c(=O)[nH]1 [GANCICLOVIR]	> 100 µM	–	–	–	7.4 µM	> 100 µM	–	–	–	–	–	–	–	–	> 100 µM	–	–	–	–	–	CC50 ([9]; CRFK cells, read-out: CC50): > 100 µM
O=C(N/N=C1\SCC(=O)N1CCc1ccccc1)c1[nH]c2ccc(F)cc2c1-c1ccccc1	> 100 µg/mL	> 100	>= 108 ug ml-1	> 100	> 100 µg/mL	> 100 µg/mL	> 100	> 100	> 100	> 100	> 100	> 100	> 100	> 100	> 10 µg/mL	> 100	17	> 100	> 100	> 100	MCC [11]: 10 µg/mL
CCCCN1C(=O)CS/C1=N\NC(=O)c1[nH]c2ccc(F)cc2c1-c1ccccc1	> 100 µg/mL	> 100	>= 98 ug ml-1	> 100	> 100 µg/mL	> 100 µg/mL	> 100	> 100	> 100	> 100	> 100	> 100	> 100	> 100	> 10 µg/mL	> 100	> 100	> 100	> 100	> 100	–
CN1C(=O)CS/C1=N\NC(=O)c1[nH]c2ccc(F)cc2c1-c1ccccc1	> 100 µg/mL	> 100	> 125 µg/mL	> 100	> 100 µg/mL	> 100 µg/mL	> 100	> 100	> 100	> 100	> 100	> 100	> 100	> 100	> 100 µg/mL	> 100	> 100	> 100	> 100	> 100	MCC [11]: 20 µg/mL
